Here are results for one molecule from ChEMBL document CHEMBL1140036, “Novel glucagon receptor antagonists with improved selectivity over the glucose-dependent insulinotropic polypeptide receptor” (J Med Chem, 2008).

Molecules are shown by their SMILES. The source made the active and inactive calls.

In data set [1] the target is Glucagon receptor (Homo sapiens, UniProt P47871). Put plainly: Binding affinity to human cloned GluR expressed in BHK cells. Type of data set: cell-based. Put shortly:
(§1)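 Competitive binding on purified plasma membranes from BHK cells expressing the cloned human receptor (glucagon, GIP or GLP-1 receptor). The glucagon receptor protocol follows earlier published work, and the GIP and GLP-1 assays were done the same way.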

For data set [2], the target named is T1, Gastric inhibitory polypeptide receptor (Homo sapiens, UniProt P48546).
T1 sequence (P48546 whole entry): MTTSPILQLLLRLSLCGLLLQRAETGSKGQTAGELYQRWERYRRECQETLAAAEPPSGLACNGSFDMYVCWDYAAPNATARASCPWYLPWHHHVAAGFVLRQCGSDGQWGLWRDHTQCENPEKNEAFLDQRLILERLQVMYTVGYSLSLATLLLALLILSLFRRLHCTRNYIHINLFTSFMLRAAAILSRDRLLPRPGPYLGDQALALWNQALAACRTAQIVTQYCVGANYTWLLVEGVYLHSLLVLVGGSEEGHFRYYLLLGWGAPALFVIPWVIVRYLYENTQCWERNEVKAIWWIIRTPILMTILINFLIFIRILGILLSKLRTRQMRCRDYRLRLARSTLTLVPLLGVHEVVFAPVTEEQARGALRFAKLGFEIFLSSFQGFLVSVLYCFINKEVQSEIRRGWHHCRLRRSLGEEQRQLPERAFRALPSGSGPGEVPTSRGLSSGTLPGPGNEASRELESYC
Put plainly: Binding affinity to human cloned GIPR expressed in BHK cells. Type of data set: cell-based. Put shortly:
as §1

For data set [3], the target named is Glucagon-like peptide 1 receptor (Homo sapiens, UniProt P43220). Description: Binding affinity to human cloned GLP1R expressed in BHK cells. Type of data set: cell-based. In short, it runs like this:
as §1

A further data set deals with BHK. Put plainly: Selectivity ratio of IC50 for human cloned GluR to IC50 for human cloned GLP1R expressed in BHK cells. Type of data set: cell-based.
Data set [4] is described as follows: Half life in Sprague-Dawley rat at 2 mg/kg, iv. To be noted: in vivo. Type of data set: ADME, organism-based. Further details: dose 2 mg/kg, route intravenous. In short, it runs like this: (§2)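 Fasted male Sprague-Dawley rats (~200 g) were given 2 mg/kg iv or 4 mg/kg po. Vehicle: 5% ethanol, 20% propylene glycol, 10% hydroxypropyl-β-cyclodextrin in phosphate buffer pH 7.5-8.0. EDTA blood was taken by heart puncture under CO2 at 5-360 min (iv) or 15-360 min (po). Plasma was analysed by HTLC-MS/MS, with noncompartmental PK analysis.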

Data set [5] can be described thus: Oral bioavailability in Sprague-Dawley rat at 4 mg/kg. Type of data set: ADME, organism-based. To be noted: in vivo. Put shortly: as §2
For data set [6], the target named is Glucagon receptor (Rattus norvegicus, UniProt P30082). Description: Binding affinity to GlucR in rat liver membrane. Type of data set: cell membranes. Put shortly: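 Competitive binding on isolated rat liver membrane preparations, run by the same protocol as the human glucagon receptor binding assay.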
Sequence of Glucagon receptor (Rattus norvegicus, UniProt P30082) (P30082 whole entry): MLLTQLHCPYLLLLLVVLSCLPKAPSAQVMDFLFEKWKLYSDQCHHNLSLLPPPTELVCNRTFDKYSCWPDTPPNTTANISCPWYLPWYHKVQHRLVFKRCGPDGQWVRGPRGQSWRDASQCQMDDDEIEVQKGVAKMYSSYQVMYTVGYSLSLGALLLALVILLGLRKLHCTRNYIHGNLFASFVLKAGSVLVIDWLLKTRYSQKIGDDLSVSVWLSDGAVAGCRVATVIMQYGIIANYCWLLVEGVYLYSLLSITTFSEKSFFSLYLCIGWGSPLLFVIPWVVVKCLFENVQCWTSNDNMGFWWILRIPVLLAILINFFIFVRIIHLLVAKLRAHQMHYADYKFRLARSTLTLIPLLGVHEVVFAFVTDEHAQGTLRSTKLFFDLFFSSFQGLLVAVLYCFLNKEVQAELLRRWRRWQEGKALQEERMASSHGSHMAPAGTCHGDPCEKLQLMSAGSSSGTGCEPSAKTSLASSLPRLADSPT
The test system of data set [7] is Hepatocyte. Put plainly: Inhibition of glucagon-stimulated glycogenolysis in rat hepatocytes. Type of data set: functional, cell-based. In short, it runs like this:
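Isolated, cultured primary rat hepatocytes were loaded with glycogen and stimulated with 0.5 nM glucagon plus increasing compound concentrations in medium containing 0.1% HSA. Glucose released into the medium was measured after 60 min, and IC50 was derived.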

For data set [8], the system named is Hepatocyte. Put plainly: Inhibition of adrenaline-stimulated glycogenolysis in rat hepatocytes up to 25 uM. Type of data set: functional, cell-based. Put shortly:
(§3)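 Glycogen-loaded cultured primary rat hepatocytes, either unstimulated (basal) or adrenaline-stimulated, in medium with 0.1% HSA. Compounds were tested at concentrations up to 25 µM, and glycogenolysis was read as glucose release.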

Data set [9] has as its system Hepatocyte. Description: Inhibition of basal glycogenolysis in rat hepatocytes up to 25 uM. Type of data set: functional, cell-based. Put shortly:
as §3

In data set [10] the test system is Hepatocyte. Description: Increase in lactate production in rat hepatocytes. Type of data set: functional, cell-based.
A further data set has as its system Rattus norvegicus. Description: Inhibition of glucagon-stimulated increase in blood glucose levels in iv dosed Sprague-Dawley rat administered 5 mins before glucagon challenge. Type of data set: functional. In short, it runs like this: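 Nonfasted male Sprague-Dawley rats (200 g) were anaesthetized with sc fentanyl/fluanisone plus midazolam. Compound was given via jugular catheter at 0, 3 or 10 mg/kg, followed 5 min later by iv glucagon 3 µg/kg. Tail-tip blood glucose was sampled at 25 and 5 min before compound and 10 min after glucagon. Response = 10-min value minus mean basal.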

The subject of the next data set is Mus musculus. Description: Reduction of hyperglycemia in leptin-deficient obese type-2 diabetes ob/ob mouse model at 100 mg/kg, po after 6 hrs. Type of data set: functional, organism-based. Further details: dose 100 mg/kg. In short, it runs like this:
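Male ob/ob mice (11-13 weeks), selected for highest blood glucose and randomized to matched groups. Dosed 0 or 100 mg/kg by oral gavage in the morning, with food withheld for 6 h. Blood glucose was measured ~1/2 h predose and at 2, 4, 6 and 24 h, expressed as change from baseline.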

The target in data set [11] is T2, Gastric inhibitory polypeptide receptor (Rattus norvegicus, UniProt P43219).
T2 sequence (P43219 whole entry): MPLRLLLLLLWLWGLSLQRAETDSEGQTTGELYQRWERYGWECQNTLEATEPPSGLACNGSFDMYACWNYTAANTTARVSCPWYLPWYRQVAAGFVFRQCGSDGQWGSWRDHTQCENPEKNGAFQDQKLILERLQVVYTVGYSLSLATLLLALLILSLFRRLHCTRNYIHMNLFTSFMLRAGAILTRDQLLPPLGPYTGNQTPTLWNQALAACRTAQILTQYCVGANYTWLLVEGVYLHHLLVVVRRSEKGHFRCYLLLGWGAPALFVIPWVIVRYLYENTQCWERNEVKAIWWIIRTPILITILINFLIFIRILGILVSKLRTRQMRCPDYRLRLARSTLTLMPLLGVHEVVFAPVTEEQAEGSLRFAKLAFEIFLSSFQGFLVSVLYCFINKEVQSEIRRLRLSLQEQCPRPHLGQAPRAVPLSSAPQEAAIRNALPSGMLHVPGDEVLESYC
Description: Binding affinity to GIPR in rat liver membrane. Type of data set: cell membranes.

Sequence of Glucagon receptor (Homo sapiens, UniProt P47871) (P47871 whole entry): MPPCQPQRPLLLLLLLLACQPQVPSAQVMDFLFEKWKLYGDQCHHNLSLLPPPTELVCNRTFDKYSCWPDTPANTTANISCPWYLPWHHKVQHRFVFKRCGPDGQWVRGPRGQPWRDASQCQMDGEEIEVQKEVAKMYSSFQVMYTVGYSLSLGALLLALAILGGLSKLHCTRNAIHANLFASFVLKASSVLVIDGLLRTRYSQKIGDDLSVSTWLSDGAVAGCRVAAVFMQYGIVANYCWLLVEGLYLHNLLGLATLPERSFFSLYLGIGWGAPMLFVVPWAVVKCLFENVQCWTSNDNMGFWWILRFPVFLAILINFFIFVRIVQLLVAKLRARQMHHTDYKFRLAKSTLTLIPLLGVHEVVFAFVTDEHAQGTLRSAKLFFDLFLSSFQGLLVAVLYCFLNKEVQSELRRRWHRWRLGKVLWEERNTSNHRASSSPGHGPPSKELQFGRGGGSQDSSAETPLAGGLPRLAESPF
Sequence of Glucagon-like peptide 1 receptor (P43220 whole entry): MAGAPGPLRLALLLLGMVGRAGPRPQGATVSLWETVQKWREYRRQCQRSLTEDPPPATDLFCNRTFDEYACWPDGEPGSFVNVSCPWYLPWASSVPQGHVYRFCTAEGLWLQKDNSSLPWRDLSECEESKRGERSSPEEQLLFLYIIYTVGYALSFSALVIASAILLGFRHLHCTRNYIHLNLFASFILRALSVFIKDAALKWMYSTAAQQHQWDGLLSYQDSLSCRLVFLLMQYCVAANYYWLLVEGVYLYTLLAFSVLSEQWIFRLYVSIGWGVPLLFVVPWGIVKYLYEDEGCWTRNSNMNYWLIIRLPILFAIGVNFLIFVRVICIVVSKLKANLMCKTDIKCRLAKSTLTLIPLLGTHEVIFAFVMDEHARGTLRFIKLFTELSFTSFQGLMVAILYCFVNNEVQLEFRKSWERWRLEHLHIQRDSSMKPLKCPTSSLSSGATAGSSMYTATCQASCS

With `O=C(NC[C@@H](O)C(=O)O)c1ccc(CN(C(=O)Nc2cc(Cl)cc(Cl)c2)c2ccc(C3=CCCCC3)cc2)cc1`, the IC50 came to 3.9 nM on Glucagon receptor [1]; 359 nM in [2]; 17000 nM in data set [3]; 43 nM at Glucagon receptor [6]; 200 nM in the data set on Hepatocyte [7]; 501 nM in data set [11]. In the data set on BHK, the Ratio IC50 was 4300. This molecule also registered a half-life in [4] of 53 min. In [5], this molecule yielded a bioavailability of 32%. For the same molecule, the outcome with Hepatocyte [8] and with Hepatocyte [9] was inactive. In addition, the outcome with Hepatocyte [10] and with Mus musculus was Active. Moreover, the Activity entry in the data set with Rattus norvegicus is “Dose-dependent effect”. Besides, the minimal effective dose in the data set on Rattus norvegicus (read-out: MED) was 3 mg/kg.

The term IC50 denotes the midpoint of a concentration-inhibition curve. A word on the half-life: it is the time needed for the level to fall by half in the phase considered. For orientation: bioavailability means the share of a dose that reaches the circulation, judged against a reference dose that is usually intravenous. Read a high bioavailability as much systemic uptake.
